Test results: ChEMBL document CHEMBL1145101, “Macrocyclization in the design of Grb2 SH2 domain-binding ligands exhibiting high potency in whole-cell systems” (J Med Chem, 2003)

Assays:
[1] = target: Growth factor receptor-bound protein 2 (Homo sapiens, UniProt P62993); assay: Inhibition against Growth factor receptor bound protein 2 binding using ELISA technique
Outline: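 Competition ELISA: biotinylated SHC-derived Grb2 SH2-binding phosphopeptide bound at 20 ng/mL to plates overnight, then blocked with 5% BSA in TBS. Recombinant Grb2 SH2-GST fusion was preincubated with serial inhibitor dilutions, then added. After washing with 0.1% BSA/TBS, bound protein was detected with anti-GST and alkaline phosphatase-conjugated secondary, using p-nitrophenyl phosphate colorimetry. Each compound had at least three determinations, with a positive control.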

MDA-MB-453 = assay: (§1) Growth inhibition against MDA-453 breast cancer cells; type: functional, cell-based; settings: Homo sapiens
Outline: (§2)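 MDA-453 cells seeded at 500 per well and kept in IMEM with 10% fetal bovine serum at 37 °C under 5% CO₂. Inhibitor dilutions were added, with fresh drug solution each day for 5 days. Growth was read by MTT (0.5 mg/mL, 4 h), then medium removed and dissolved cells read at 570 nm. Results are expressed as percent of no-drug control.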

[2] = as §1; type: functional, cell-based; settings: Homo sapiens, Cancer cell lines; outline: as §2

| Structure (SMILES) | IC50 [1] | IC50 (MDA-MB-453) | IC50 [2] |
| --- | --- | --- | --- |
| CC1(C)NC(=O)[C@@H](CC(=O)O)[C@@H](c2ccc(CP(=O)(O)O)cc2)/C=C/C[C@@H](CC2=c3ccccc3=CCC2)CNC(=O)[C@H](CC(N)=O)NC1=O | 8 nM | 8000 nM | – |
| NC(=O)C[C@H](NC(=O)C1(NC(=O)[C@H](Cc2ccc(CP(=O)(O)O)cc2)NC(=O)C(=O)O)CCCCC1)C(=O)NCCCC1=c2ccccc2=CCC1 | – | – | 5000 nM |
| NC(=O)C[C@@H]1NC(=O)C2(CCCCC2)NC(=O)[C@@H](CC(=O)O)[C@@H](c2ccc(CP(=O)(O)O)cc2)/C=C/C[C@@H](CC2=c3ccccc3=CCC2)CNC1=O | 2 nM | 800 nM | – |

Now from value to compound, other results behind:

| IC50 [1] | IC50 (MDA-MB-453) | Structure (SMILES) | IC50 [2] |
| --- | --- | --- | --- |
| > 10000 nM | > 50000 nM | NC(=O)C[C@@H]1NC(=O)C2(CCCCC2)NC(=O)C[C@@H](c2ccc(CP(=O)(O)O)cc2)C/C=C/C[C@@H](Cc2cccc3ccccc23)CNC1=O | – |
| 20 nM | – | NC(=O)C[C@@H]1NC(=O)C2(CCCCC2)NC(=O)C[C@@H](c2ccc(CP(=O)(O)O)cc2)/C=C/C[C@@H](CC2=c3ccccc3=CCC2)CNC1=O | – |
